Data on 39 molecules can be found in article PMC3983950 (Journal of medicinal chemistry, 2012).

Like-named read-outs stand apart in the source and are kept apart here.

For data set [1], the target named is T1, ABCG2 (Homo sapiens, UniProt Q9UNQ0).
T1 sequence (Q9UNQ0 1-655): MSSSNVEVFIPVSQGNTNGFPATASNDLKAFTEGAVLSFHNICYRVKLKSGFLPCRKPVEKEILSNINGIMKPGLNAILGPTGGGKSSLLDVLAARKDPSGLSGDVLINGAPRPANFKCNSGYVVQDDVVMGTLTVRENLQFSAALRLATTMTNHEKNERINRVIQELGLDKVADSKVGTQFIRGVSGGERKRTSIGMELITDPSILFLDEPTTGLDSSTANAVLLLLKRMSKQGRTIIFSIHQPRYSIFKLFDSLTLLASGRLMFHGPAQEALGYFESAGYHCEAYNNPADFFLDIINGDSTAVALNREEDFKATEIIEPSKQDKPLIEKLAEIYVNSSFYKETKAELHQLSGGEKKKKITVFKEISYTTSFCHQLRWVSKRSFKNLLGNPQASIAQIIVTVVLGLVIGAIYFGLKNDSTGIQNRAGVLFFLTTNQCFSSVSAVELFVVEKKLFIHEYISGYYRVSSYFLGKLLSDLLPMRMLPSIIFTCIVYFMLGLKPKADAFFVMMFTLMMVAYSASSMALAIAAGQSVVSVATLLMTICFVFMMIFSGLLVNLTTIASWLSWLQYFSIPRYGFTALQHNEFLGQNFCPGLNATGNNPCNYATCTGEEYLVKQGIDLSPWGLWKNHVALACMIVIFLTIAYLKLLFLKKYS
In kind it is cell-based. The note with it: for class: ranked by apparent affinity and maximal extent of inhibition; for ABCG2 inhibition (in words): at 2 and 10 µM.

The test system of data set [2] is HEK293-ABCG2 and HEK293-pcDNA3.1 cells. Put plainly: Cytotoxicity, MTT colorimetric assay, 72 h. In kind it is cell-based, human. As to conditions: for IG50 (cytotoxicity, µM): concentration producing 50% inhibition of cell growth, MTT, 72 h. The method in brief:
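HEK293-ABCG2 and empty-vector HEK293-pcDNA3.1 cells (DMEM high glucose, 10% FBS, 0.75 mg/mL G418) seeded at 1 × 10^4 cells/well, attached 24 h at 37 °C, 5% CO2. Exposed 72 h to various concentrations of test compound (DMSO stock diluted in medium). MTT (5 mg/mL solution) added for 4 h, formazan dissolved in DMSO, A570 read. Triplicates; viability relative to 0.1% DMSO control (100%).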
For orientation: Formazan colour is commonly taken as a measure of viable cells.

In the case of `COc1cccc(OC)c1C(=O)/C=C/c1ccccc1` [Compound 1], the class in data set [1] (Table 1) is given as 3.
Still for that read-out and setting: under `COc1ccccc1/C=C/C(=O)c1c(OC)cccc1OC` [Compound 2] stands 3; under `COc1cccc(/C=C/C(=O)c2c(OC)cccc2OC)c1` [Compound 3], 3.
Same read-out and setting: the same measure for `COc1cccc(OC)c1/C=C/C(=O)c1c(OC)cccc1OC` [Compound 4]: 3; for `COc1cc(OC)c(/C=C/C(=O)c2c(OC)cccc2OC)c(OC)c1` [Compound 5]: 3.
Regarding `COc1ccc(/C=C/C(=O)c2c(OC)cccc2OC)c(OC)c1OC` [Compound 6], the class in data set [1] (Table 1) stood at 3. In addition, the “ABCG2 inhibition (in words)” value in data set [1] is “no inhibition at all”.
As for `COc1cc(OC)c(OC)cc1/C=C/C(=O)c1c(OC)cccc1OC` [Compound 7], the class in data set [1] (Table 1) is listed as 3.
For `COc1cc(/C=C/C(=O)c2c(OC)cccc2OC)cc(OC)c1OC` [Compound 8], the class in data set [1] (Table 1) came out at 3. Besides, the “ABCG2 inhibition (in words)” value in data set [1] is listed as “low inhibition”.
With `CCOc1cccc(OCC)c1C(=O)/C=C/c1c(OC)cc(OC)cc1OC` [Compound 9], in data set [1] (Table 1), the class is on record as 3.
`CCOc1cccc(OCC)c1C(=O)/C=C/c1c(OC)cccc1OC` [Compound 10]: the class in data set [1] (Table 1) is 3. Further, in data set [1], the “ABCG2 inhibition (in words)” value is listed as “especially low, if any, inhibition”.
For `CCOc1cccc(OCC)c1C(=O)/C=C/c1ccc(OC)cc1OC` [Compound 11], the class in data set [1] (Table 1) is listed as 3.
On to `COc1ccc(/C=C/C(=O)c2ccc(OC)cc2OC)c(OC)c1` [Compound 12], for which, in data set [1] (Table 1), the class was 2 (Class 2 comprised high-affinity inhibitors producing an incomplete maximal inhibition (limited to 50–75%)).
On the same count and under the same terms, the same measure for `COc1cc(OC)c(/C=C/C(=O)c2c(OC)cc(OC)cc2OC)c(OC)c1` [Compound 13]: 3.
The same measure, in the same setting: the same measure for `COc1ccc(/C=C/C(=O)c2c(OC)cc(OC)cc2OC)c(OC)c1` [Compound 14]: 3.
In the case of `COc1cc(OC)c(C(=O)/C=C/c2c(OC)cccc2OC)c(OC)c1` [Compound 15], the class in data set [1] (Table 1) was 3. For the same molecule, the “ABCG2 inhibition (in words)” value in data set [1] was “especially low, if any, inhibition”.
Regarding `CCOc1cc(OCC)c(/C=C/C(=O)c2c(OCC)cc(OCC)cc2OCC)c(OCC)c1` [Compound 16], the class in data set [1] (Table 1) is 2 (Class 2 comprised high-affinity inhibitors producing an incomplete maximal inhibition (limited to 50–75%)).
For `COc1cccc(OC)c1/C=C/C(=O)c1ccccc1` [Compound 17], the class in data set [1] (Table 1) is reported as 3. Besides, the “ABCG2 inhibition (in words)” value in data set [1] is listed as “especially low, if any, inhibition”.
Regarding `COc1cc(/C=C/C(=O)c2ccc(OC)cc2O)cc(OC)c1` [Compound 18], the class in data set [1] (Table 1) is listed as 2 (Class 2 comprised high-affinity inhibitors producing an incomplete maximal inhibition (limited to 50–75%)).
The same measure, in the same setting: under `COc1ccc(C(=O)/C=C/c2ccc(OC)c(OC)c2)c(O)c1` [Compound 20] stands 2 (Class 2 comprised high-affinity inhibitors producing an incomplete maximal inhibition (limited to 50–75%)).
On the same count and under the same terms, the same measure for `COc1ccc(C(=O)/C=C/c2cc(OC)ccc2OC)c(O)c1` [Compound 23]: 2 (Class 2 comprised high-affinity inhibitors producing an incomplete maximal inhibition (limited to 50–75%)); for `COc1ccc(C(=O)/C=C/c2c(OC)cccc2OC)c(O)c1` [Compound 25]: 2 (Class 2 comprised high-affinity inhibitors producing an incomplete maximal inhibition (limited to 50–75%)).
On to `COc1ccc(C(=O)/C=C/c2ccc(OC)cc2OC)c(O)c1` [Compound 26], for which the class in data set [1] (Table 1) is reported as 2 (Class 2 comprised high-affinity inhibitors producing an incomplete maximal inhibition (limited to 50–75%)).
Same read-out and setting: the same measure for `COc1cc(O)c(C(=O)/C=C/c2c(OC)cccc2OC)c(OC)c1` [Compound 27]: 1 (Class 1 included high-affinity inhibitors (IC50 < 1 µM) producing a complete inhibition at both 2 and 10 µM).
For the molecule `COc1cc(/C=C/C(=O)c2c(O)cc(OC)cc2OC)cc(OC)c1` [Compound 28], the class in data set [1] (Table 1) was 1 (Class 1 included high-affinity inhibitors (IC50 < 1 µM) producing a complete inhibition at both 2 and 10 µM). For the same molecule, the “IG50 (cytotoxicity, µM)” value in data set [2] is given as 6.0 ± 0.4 µM.
For `COc1cc(O)c(C(=O)/C=C/c2ccccc2)c(OC)c1` [Compound 29], in data set [1] (Table 1), the class is given as 2 (Class 2 comprised high-affinity inhibitors producing an incomplete maximal inhibition (limited to 50–75%)).
Regarding `COc1cc(O)c(C(=O)/C=C/c2ccccc2OC)c(OC)c1` [Compound 30], the class in data set [1] (Table 1) was 3.
On to `COc1cccc(/C=C/C(=O)c2c(O)cc(OC)cc2OC)c1` [Compound 31], for which the class in data set [1] (Table 1) was 1 (Class 1 included high-affinity inhibitors (IC50 < 1 µM) producing a complete inhibition at both 2 and 10 µM). In addition, the “IG50 (cytotoxicity, µM)” value in data set [2] came to 10.0 ± 2.1 µM.
As for `COc1cc(OC)c(/C=C/C(=O)c2c(O)cc(OC)cc2OC)c(OC)c1` [Compound 32], the class in data set [1] (Table 1) was determined as 3.
Still for that read-out and setting: under `COc1cc(O)c(C(=O)/C=C/c2cc(OC)c(OC)c(OC)c2)c(OC)c1` [Compound 33] stands 2 (Class 2 comprised high-affinity inhibitors producing an incomplete maximal inhibition (limited to 50–75%)); under `COc1cc(O)c(C(=O)/C=C/c2ccc(OC)c(OC)c2OC)c(OC)c1` [Compound 34], 3.
For the molecule `COc1ccc(/C=C/C(=O)c2cn(C)c3ccccc23)c(OC)c1` [Compound 35], in data set [1] (Table 2), the class was 3.
The same measure, in the same setting: the same measure for `COc1cc(/C=C/C(=O)c2cn(C)c3ccccc23)cc(OC)c1OC` [Compound 36]: 3.
In the case of `COc1cc(OC)c(/C=C/C(=O)c2cn(C)c3ccccc23)c(OC)c1` [Compound 37], in data set [1] (Table 2), the class is 1 (Class 1 included high-affinity inhibitors (IC50 < 1 µM) producing a complete inhibition at both 2 and 10 µM). In addition, the “IG50 (cytotoxicity, µM)” value in data set [2] is on record as 4.0 ± 0.2 µM.
Consider `COc1cccc(OC)c1/C=C/C(=O)c1cn(C)c2ccccc12` [Compound 38], for which the class in data set [1] (Table 2) was 1 (Class 1 included high-affinity inhibitors (IC50 < 1 µM) producing a complete inhibition at both 2 and 10 µM).
For `COc1cc(OC)c(/C=C/C(=O)c2cn(C)c3ccc(OC)cc23)c(OC)c1` [Compound 39], in data set [1] (Table 2), the class is 1 (Class 1 included high-affinity inhibitors (IC50 < 1 µM) producing a complete inhibition at both 2 and 10 µM). For the same molecule, in data set [2], the “fold lower IG50 than compounds 27 and 38” value is given as 50 fold; the “IG50 (cytotoxicity, µM)” value is listed as 1.0 ± 0.1 µM.
On to `COc1ccc(C(=O)/C=C/c2cn(C)c3ccccc23)c(OC)c1` [Compound 40], for which the class in data set [1] (Table 2) came out at 3.
`COc1cc(OC)c(C(=O)/C=C/c2cn(C)c3ccccc23)c(OC)c1` [Compound 42]: the class in data set [1] (Table 2) is listed as 3. Further, the “ABCG2 inhibition (in words)” value in data set [1] was “especially low, if any, inhibition”.
As for `COc1cccc(OC)c1C(=O)/C=C/c1cn(C)c2ccccc12` [Compound 43], the class in data set [1] (Table 2) worked out at 3. Also, the “ABCG2 inhibition (in words)” value in data set [1] was “especially low, if any, inhibition”.
Turning to `Cn1cc(/C=C/C(=O)c2cn(C)c3ccccc23)c2ccccc21` [Compound 44, 1,3-diindolylpropenone], the class in data set [1] (Table 2) is recorded as 3.
